# Screening results: PubChem, several laboratories
# The entries come from a sample that favours hits as a whole.
# Bfl-1 A1 inh: caspase 3/7 activation in MEF A1-2A-BIM cells, primary screen, A1 inhibitor project, cell-based, luminescence, HTS. Caspase-Glo 3/7 luminescence, 3 h; percent of clofoctol response, vehicle zero. caspase activation, % (no concentration beside the values). actives 0.066% (n = 330,000). AID 2462, 2010;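 active = over half of replicate activation scores above 10%, or exactly half above 10 with the replicate mean above 10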
# XBP1 UPR activ: activators of adaptive XBP1 UPR arm, primary screen, cell-based, CHO-XBP1 luciferase reporter, luminescence, uHTS. actives 0.33% (n = 330,000). activation, % at 20 µM. IRE1-XBP1 UPR activation; percent of tunicamycin response, DMSO as zero;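 active = versus positive control, 20 µM dose yields 30% or more activation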
#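 Material – CHO cell line with stable XBP1 luciferase reporter · Buffer or medium – F12 plus 10% FBS · Compound – single point, 20 µM final compound, 1% DMSO · Schedule – 16-18 h cell attachment at 37 °C, then 6 h compound exposure · Signal – Steady-Glo luminescence read · Benchmarks – high control tunicamycin 10 µg/mL final, low control DMSO vehicle only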
# CHOP inhibitor: inhibitors of CHOP promoter induction, primary screen, cell-based, unfolded protein response, luciferase reporter; CHO-K1 CHOP-promoter luciferase, tunicamycin-induced, 15-18 h; inhibition, % at 10 µM; actives 3.8% (n = 220,000); AID 2732, 2010;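 active = compounds that reduced the stress-induced luciferase reporter signal by more than about 70% of percent inhibition, limit read from the data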
# UPR CHOP act: activators of apoptotic CHOP UPR arm, primary screen, cell-based, CHO-CHOP luciferase reporter, luminescence, uHTS; AID 449763, 2010; actives 0.34% (n = 330,000); UPR activation; percent of tunicamycin response over DMSO baseline; activation, % at 10 µM;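 active = at 10 µM dose, activation of 40% or more, normalized to positive control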
#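 System: CHO-CHOP luciferase reporter cell line; amount: 500 cells/well; buffer or medium: F12 medium containing 10% fetal bovine serum; incubation: 6 h compound exposure at 37 °C after overnight seeding; measured by: luciferase luminescence after 10 min with Steady-Glo reagent; evaluation: % reporter activation, DMSO baseline versus tunicamycin full activation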
# CHOP confirm: retest of CHOP induction inhibitors, confirmation, cell-based; shares compounds with CHOP inhibitor; CHO-CHOP promoter luciferase reporter, tunicamycin-induced, luminescence; inhibition, % at 10 µM; actives 45% (n = 2,100); AID 504437, 2011;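 active = mean of three repeat readings of reporter signal inhibition above a set limit, cut at about 70% in these data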
# Hits are given with their value; – = inactive; · = no result given.
SMILES,Bfl-1 A1 inh,XBP1 UPR activ,CHOP inhibitor,UPR CHOP act,CHOP confirm
CCC(C)NC(=O)c1cccc(OCc2c(C)noc2C)c1 (configuration not stated),–,–,–,–,·
O=S(=O)(c1cc(Cl)ccc1Cl)N1CCCCC1,–,–,–,–,·
CCOCC(=O)Nc1nc2ccc(C)cc2s1,–,–,–,–,·
Cc1ccc(S(=O)(=O)N2CCC(=O)N(CCOCc3cccc(C)c3)CC2)cc1,–,–,–,–,·
CCOc1ccc2nc(NCCNC(=S)NCCCN(C)C)c(C#N)cc2c1,–,–,–,–,·
O=c1[nH]cnc2scc(-c3ccc(-c4ccccc4)cc3)c12,–,·,96,·,–
O=C1N(c2ccccc2)C[C@@H]2C[C@@H](c3cccs3)N3CCC[C@@]123,–,–,98,–,91
CN(CC(=O)Nc1ccc(Cl)c(C(F)(F)F)c1)C(=O)c1cc(=O)[nH]c2ccccc12,–,–,·,–,·
O=c1[nH]c2ccc(Cl)cc2c(-c2ccccc2)c1SC(=S)N1CCOCC1,–,–,99,–,–
COc1ccccc1OC(=O)CCc1nc2ccccc2s1,–,–,–,–,·
CCn1cc(CN(C)C(=O)/C=C/c2ccc([N+](=O)[O-])cc2)c(C)n1,–,–,96,–,–
CCOC(=O)C1CCCN(CC(=O)Nc2ccc(C(=O)Nc3ccccc3OC)cc2)C1 (configuration not stated),·,–,·,–,·
COc1ccc(-c2nc3cnccn3c2NCc2ccccc2)cc1SC1CCCCC1,–,–,·,–,·
CCOc1cccc(CNc2ccc(O)cc2)c1OCc1ccc(Cl)cc1Cl,–,–,101,–,112
Cc1ccc(SCc2ccc(C(=O)N3CCCC3)cc2)cc1,–,–,–,–,·
CCCC(=O)OCCNc1cc(Sc2nc3ccccc3[nH]2)c2nonc2c1[N+](=O)[O-],–,–,110,–,138
Cc1ccc(/C=N/N2C(=O)C3C(C2=O)C2C=CC3C23CC3)o1 (configuration not stated),–,–,–,–,·
COc1ccccc1CNC(=O)C(NC(=O)Nc1ccccc1)C(C)C (configuration not stated),–,–,·,–,·
Cc1ccc(C(=O)N2C(=S)C(c3ccc(F)cc3)=NC23CCN(C)CC3)cc1,–,–,98,–,–
O=C1C2C3C=CC(CNS(=O)(=O)c4ccccc4)(O3)C2C(=O)N1c1ccc(Cl)cc1 (configuration not stated),–,–,–,–,·
O=C(Nc1ccc(Oc2ccccc2)cc1)C1CCN(c2c3c(nc4ncnn24)CCC3)CC1,–,–,104,–,92
Cc1ccc(S(=O)(=O)NC(=O)Nc2ccc(F)cc2)cc1,–,–,–,–,·
Cc1ccc(-n2nc(C)c3c2OC(N)=C(C#N)C3c2ccncc2)cc1 (configuration not stated),–,–,–,–,·
FC(F)(F)c1cc(-c2cccs2)nc(-n2cc(Br)cn2)n1,–,–,97,–,73
Nc1c(C(=O)Nc2ccccc2F)sc2nc(-c3cccnc3)ccc12,–,–,97,–,77
O=C(N1CCc2[nH]c3ccccc3c2C1)C(F)(F)F,–,–,·,–,·
CCOc1ccc2nc(-c3ccccc3)nc(SCC(=O)Nc3ncc(C)s3)c2c1,–,–,98,–,–
O=C1CCCC2=C1C(c1ccsc1)CC(=O)N2c1nnc(SCc2ccccc2)s1 (configuration not stated),·,·,–,·,·
FC(F)(F)c1cc(-c2cccs2)nc(N2CCOCC2)n1,–,–,100,–,–
CCc1nc(SCC(=O)Nc2nccs2)c2oc3ccccc3c2n1,–,–,102,–,–
